Article PMC2217204 (The Journal of General Physiology, 2000)
Where “and” joins values, the source holds several entries; their conditions need not be identical. Equal entries are not always repeated. Where two headings read alike, the source gives them in different places. One block for each compound: values may come before it.

What was measured:
KACh channel [1] = target: T1, KACh channel (Rattus norvegicus, UniProt P48548+P63251); format: cell-based; conditions: for IC50 / K 1/2 (effect on ATP-dependent gating of KACh channel): atrial inside-out patches, 100 μM GTP and 4 mM ATP, lipid 0.1, 1, 3, 10 and 30 μM, n = 3 each; for reversal of inhibition of ATP-dependent gating: fatty acid–free albumin 50 μg/ml
T1 sequence (P63251 1-501): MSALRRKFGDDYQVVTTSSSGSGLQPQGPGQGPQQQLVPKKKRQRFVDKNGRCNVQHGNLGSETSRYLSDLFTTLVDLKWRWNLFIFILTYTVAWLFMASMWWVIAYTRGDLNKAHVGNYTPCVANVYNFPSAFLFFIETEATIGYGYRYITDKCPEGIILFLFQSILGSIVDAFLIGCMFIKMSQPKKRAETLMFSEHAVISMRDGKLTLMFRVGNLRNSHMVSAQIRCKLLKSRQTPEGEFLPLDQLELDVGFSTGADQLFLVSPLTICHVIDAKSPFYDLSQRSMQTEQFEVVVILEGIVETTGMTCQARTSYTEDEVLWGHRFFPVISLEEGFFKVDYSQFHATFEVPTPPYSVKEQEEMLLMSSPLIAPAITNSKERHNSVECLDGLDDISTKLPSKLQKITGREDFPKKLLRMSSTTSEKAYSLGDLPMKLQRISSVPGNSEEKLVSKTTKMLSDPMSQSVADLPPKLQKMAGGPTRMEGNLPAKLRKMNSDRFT
T1 sequence (P48548 1-419): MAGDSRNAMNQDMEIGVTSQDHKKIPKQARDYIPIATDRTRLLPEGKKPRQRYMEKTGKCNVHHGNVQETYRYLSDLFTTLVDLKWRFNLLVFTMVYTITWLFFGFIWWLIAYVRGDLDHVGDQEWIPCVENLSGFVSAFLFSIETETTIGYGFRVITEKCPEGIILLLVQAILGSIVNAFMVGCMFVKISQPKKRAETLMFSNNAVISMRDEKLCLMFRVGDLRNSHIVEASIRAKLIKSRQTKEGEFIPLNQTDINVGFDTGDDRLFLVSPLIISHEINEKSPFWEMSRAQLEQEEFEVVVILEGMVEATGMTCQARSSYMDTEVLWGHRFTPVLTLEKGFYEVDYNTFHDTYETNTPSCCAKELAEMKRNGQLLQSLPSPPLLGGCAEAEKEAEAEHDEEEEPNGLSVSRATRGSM

K1 channel = assay: ATP-activated background K1 channel, atrial inside-out patches; format: cell-based, rat; conditions: 4 mM ATP in bath, inside-out atrial patch
KACh channel [2] = target: T1, KACh channel; format: cell-based; conditions: 4 mM ATP with 100 μM GTP in pipette, 10 μM ACh, outside-out
In short: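 Cultured atrial myocytes from 1-day-old rats; outside-out patches at −60 mV, 24–26°C. Pipette held […] 100 μM GTP, GTP plus 4 mM ATP, or these plus atrial cytosolic fraction (5 mg protein/ml). Symmetrical 140 mM KCl, 0.5 mM MgCl2, 5 mM EGTA, 10 mM HEPES, pH 7.2. nPo from 1–2 min of recording.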

KACh channel [3] = target: T1, KACh channel; format: cell-based
In short: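 Inside-out patches from cultured newborn-rat atrial cells, 10 μM ACh in pipette, −60 mV, 24–26°C. Channels were activated by 100 μM GTP in the bath, then 4 mM ATP was added, with free Mg2+ held at 0.5 mM. nPo from 1–2 min of recording. Open and closed times came from maximum-likelihood fits of idealized records to schemes with 2–3 closed and two open states, using patches with ≤4 open levels.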

KACh channel [4] = target: T1, KACh channel; conditions: cited from earlier work; for effect on KACh channel activity: physiological concentrations, ref Hong et al. 1996
KACh channel [5] = target: T1, KACh channel; format: cell-based; conditions: for τo1: 100 μM phospholipid, inside-out, n = 3
KATP channel = KATP channel (Rattus norvegicus, UniProt P70673); assay: KATP channel, inside-out patches from adult rat ventricular cells; format: cell-based; conditions: PIP2 applied soon after patch excision
Chain of KATP channel (P70673 whole entry): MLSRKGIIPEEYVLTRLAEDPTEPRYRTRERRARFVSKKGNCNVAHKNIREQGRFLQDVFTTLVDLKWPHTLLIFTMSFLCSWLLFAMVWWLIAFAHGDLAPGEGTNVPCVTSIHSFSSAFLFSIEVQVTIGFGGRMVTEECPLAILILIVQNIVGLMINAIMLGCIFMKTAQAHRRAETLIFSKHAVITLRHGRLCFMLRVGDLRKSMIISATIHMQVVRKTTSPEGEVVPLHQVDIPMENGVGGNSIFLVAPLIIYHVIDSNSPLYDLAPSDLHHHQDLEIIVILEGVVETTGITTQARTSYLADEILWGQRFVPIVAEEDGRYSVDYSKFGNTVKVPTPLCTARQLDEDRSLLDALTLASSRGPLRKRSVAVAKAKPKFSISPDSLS
Chain of KATP channel (Q63563 whole entry partner): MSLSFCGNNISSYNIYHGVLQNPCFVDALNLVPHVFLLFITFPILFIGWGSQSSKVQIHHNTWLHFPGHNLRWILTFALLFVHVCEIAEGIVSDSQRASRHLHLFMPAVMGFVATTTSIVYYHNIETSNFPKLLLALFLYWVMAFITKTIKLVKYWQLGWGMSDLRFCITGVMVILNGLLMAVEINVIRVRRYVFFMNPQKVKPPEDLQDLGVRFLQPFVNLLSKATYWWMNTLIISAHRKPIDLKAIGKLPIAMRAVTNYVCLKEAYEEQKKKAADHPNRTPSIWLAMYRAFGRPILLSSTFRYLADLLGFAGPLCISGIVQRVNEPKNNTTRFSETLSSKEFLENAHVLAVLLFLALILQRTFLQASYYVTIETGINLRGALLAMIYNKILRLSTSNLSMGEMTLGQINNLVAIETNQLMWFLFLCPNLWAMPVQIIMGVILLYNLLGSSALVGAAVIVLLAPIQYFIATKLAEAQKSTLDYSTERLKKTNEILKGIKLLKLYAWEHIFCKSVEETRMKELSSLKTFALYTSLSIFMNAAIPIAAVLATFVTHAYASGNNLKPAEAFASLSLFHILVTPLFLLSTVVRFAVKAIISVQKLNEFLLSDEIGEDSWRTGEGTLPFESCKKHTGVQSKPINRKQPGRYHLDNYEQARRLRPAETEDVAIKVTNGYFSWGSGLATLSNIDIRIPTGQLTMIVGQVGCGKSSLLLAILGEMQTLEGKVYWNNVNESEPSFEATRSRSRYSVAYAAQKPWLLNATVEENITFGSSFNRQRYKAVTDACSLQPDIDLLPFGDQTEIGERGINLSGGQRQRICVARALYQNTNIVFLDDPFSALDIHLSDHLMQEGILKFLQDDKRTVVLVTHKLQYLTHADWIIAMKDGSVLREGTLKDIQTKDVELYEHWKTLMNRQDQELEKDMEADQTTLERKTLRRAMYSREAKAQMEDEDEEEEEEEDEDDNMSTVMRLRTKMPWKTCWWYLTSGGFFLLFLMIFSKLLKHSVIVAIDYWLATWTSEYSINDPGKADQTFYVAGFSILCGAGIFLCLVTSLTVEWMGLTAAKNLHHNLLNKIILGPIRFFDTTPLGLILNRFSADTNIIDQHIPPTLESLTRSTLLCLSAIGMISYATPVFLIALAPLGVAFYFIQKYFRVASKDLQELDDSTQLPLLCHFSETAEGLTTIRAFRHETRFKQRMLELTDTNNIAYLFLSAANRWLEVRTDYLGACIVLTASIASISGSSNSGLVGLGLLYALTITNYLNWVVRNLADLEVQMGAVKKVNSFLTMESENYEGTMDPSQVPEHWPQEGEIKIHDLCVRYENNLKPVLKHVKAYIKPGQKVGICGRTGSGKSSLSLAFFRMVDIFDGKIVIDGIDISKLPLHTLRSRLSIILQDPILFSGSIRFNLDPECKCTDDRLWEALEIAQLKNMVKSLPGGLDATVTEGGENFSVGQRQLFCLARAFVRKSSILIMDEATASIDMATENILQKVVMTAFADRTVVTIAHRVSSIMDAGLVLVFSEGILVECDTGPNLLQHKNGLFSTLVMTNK
In short: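 KATP channels that appeared on forming inside-out patches were tested with 5 μM arachidonic acid on the cytoplasmic side. In some patches channels were first allowed to run down, then briefly exposed to 3 mM ATP to reactivate them before fatty acid was applied. Recordings were at 24–26°C; 2 μM was also tested (n = 3).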

[6] = K 1/2 (effect on ATP-dependent gating of KACh channel)
[7] = read-out: K 1/2 (effect on ATP-dependent gating of KACh channel)

- IC50 (KACh channel [1]; [6]): 2.8 ± 0.4 µM
Compound: CCCCCCCC(=O)OCC(CO)OC(=O)CCCCCCC (stereo not drawn) [1,2-dioctanoylglycerol]

- IC50 (KACh channel [1]; [6]): 21 ± 3 µM
Compound: CCCCCCCC/C=C\CCCCCCCC(=O)OCC(CO)OC(=O)CCCCCCC/C=C\CCCCCCCC (stereo not drawn) [1,2-dioleoylglycerol]

- IC50 (KACh channel [1]; [6]): 8.4 ± 2.2 µM
Compound: CCCCC/C=C\C/C=C\CCCCCCCC(=O)OCC(O)CO (stereo not drawn) [1-monolinoleoylglycerol]

- IC50 (KACh channel [1]; [6]): 42 ± 6 µM
Compound: CCCCCCCC/C=C\CCCCCCCC(=O)OCC(O)CO (stereo not drawn) [1-monooleoylglycerol]

- IC50 (KACh channel [1]; [6]): 52 ± 7 µM
Compound: CCCCCC/C=C\CCCCCCCC(=O)OCC(O)CO (stereo not drawn) [1-monopalmitoleoylglycerol]

- IC50 (KACh channel [1]; [6]): 22 ± 3 µM
Compound: CCCCCCCC/C=C\CCCCCCCC(=O)OCC(CO)OC(C)=O (stereo not drawn) [1-oleoyl-2-acetylglycerol]

- K 1/2 (effect on ATP-dependent gating of KACh channel) (KACh channel [1]): No effect
Compound: CCCCC/C=C\C/C=C\C/C=C\C/C=C\CCCC(=O)O[C@@H](CO)COC(=O)CCCCCCCCCCCCCCCCC [1-stearoyl-2-arachidonoyl-sn-glycerol]

- K 1/2 (effect on ATP-dependent gating of KACh channel) (KACh channel [1]): No effect
Compound: CCCCC/C=C\C/C=C\CCCCCCCC(=O)O[C@@H](CO)COC(=O)CCCCCCCCCCCCCCCCC [1-stearoyl-2-linoleoyl-sn-glycerol]

- IC50 (KACh channel [1]; [6]): 48 ± 8 µM
Compound: CCCCCCCC/C=C\CCCCCCCC(=O)OC(CO)CO [2-monooleoylglycerol]

- channel activity (nPo) with ATP versus without (KACh channel [2]): approximately fivefold higher
- increase in nPo (KACh channel [3]; 4 mM ATP added to GTP, inside-out patches): approximately fivefold increase
- mean closed time of long closings (C1) (KACh channel [3]; 4 mM ATP, inside-out patches): 62 ms
- Hill coefficient of [ATP]–nPo relationship (KACh channel [3]; n = 3): 1.9 ± 0.2
Compound: Nc1ncnc2c1ncn2[C@@H]1O[C@H](COP(=O)(O)OP(=O)(O)OP(=O)(O)O)[C@@H](O)[C@H]1O [ATP]
- activation of K1 channel (K1 channel): quickly activated

- IC50 (KACh channel [1]; [7]): 12 ± 3 µM
Compound: CCCCC/C=C\C/C=C\C/C=C\C/C=C\CCCC(=O)OC [Arachidonic acid methyl ester]

- IC50 (KACh channel [1]; [7]): 44 ± 7 µM
Compound: CCCCC/C=C\C/C=C\C/C=C\C/C=C\CCCCO [Arachidonyl alcohol]

Compound: [Ca+2] [Ca^2+]
- effect on open time constant of the KACh channel (KACh channel [4]; at concentrations above 30 μM, ref Kim 1991): decreased
- effect on KACh channel activity (KACh channel [4]): no significant effect

- K 1/2 (effect on ATP-dependent gating of KACh channel) (KACh channel [1]): No effect
Compound: CCCCCCCC(=O)O [Caprylic acid (8:0), Caprylic acid]

- K 1/2 (effect on ATP-dependent gating of KACh channel) (KACh channel [1]): No effect
Compound: CCCCCCCCCCCCCC=CC(O)C(CO)NC(C)=O (stereo not drawn) [Ceramide (C-2)]

- IC50 (KACh channel [1]; [6]): 1.4 ± 0.2 µM
Compound: CC/C=C\C/C=C\C/C=C\C/C=C\C/C=C\C/C=C\CCC(=O)O [Docosahexaenoic acid [22:6 (n-3)], Docosahexaenoic acid]

- IC50 (KACh channel [1]; [6]): 5.6 ± 2.2 µM
Compound: CC/C=C\C/C=C\C/C=C\C/C=C\C/C=C\CCCC(=O)O [Eicosapentaenoic acid [20:5 (n-3)], Eicosapentaenoic acid]

- IC50 (KACh channel [1]; [6]): 21.6 ± 4.8 µM
Compound: CCCCCCCC/C=C/CCCCCCCC(=O)O [Elaidic acid [t-18:1 (n-9)], Elaidic acid]

- K 1/2 (effect on ATP-dependent gating of KACh channel) (KACh channel [1]): No effect
Compound: OCC(O)CO [Glycerol]

- K 1/2 (effect on ATP-dependent gating of KACh channel) (KACh channel [1]): No effect
Compound: O=P(O)(O)OCC(O)CO (stereo not drawn) [Glycerophosphate]

- K 1/2 (effect on ATP-dependent gating of KACh channel) (KACh channel [1]): No effect
Compound: CCCCC/C=C\C\C=C/C=C/C=C/[C@@H](SC[C@H](NC(=O)CC[C@H](N)C(=O)O)C(=O)NCC(=O)O)[C@@H](O)CCCC(=O)O [Leukotriene C4]

- IC50 (KACh channel [1]; [7]): 3.2 ± 0.6 µM
Compound: CCCCC/C=C/C/C=C/CCCCCCCC(=O)O [Linoelaidic acid [t,t-18:2 (n-6)], Linoelaidic acid]

- IC50 (KACh channel [1]; [7]): 12.5 ± 2.1 µM
Compound: CCCCCCCC/C=C\CCCCCCCCCCCCCC(=O)O [Nervonic acid [24:1 (n-9)], Nervonic acid]

- inhibition of ATP-dependent gating, extracellular application (KACh channel [1]; 5 μM in the pipette solution (extracellular), after 5 min, n = 4 each): did not inhibit
- Hill coefficient of inhibition (KACh channel [1]; ATP-modified KACh channels, inside-out): ~2
- IC50 (KACh channel [1]; [6]): 1.5 ± 0.2 µM
- inhibition at 50 µM (KACh channel [1]; read-out: partial inhibition of ATP-dependent gating, extracellular application): 65 ± 6%
- effect on PIP2-dependent gating of KACh channel (KACh channel [5]; 2 μM fatty acid applied with 30 μM PIP2): inhibited
Compound: CCCCCCCC/C=C\CCCCCCCC(=O)O [Oleic acid [18:1 (n-9)], Oleic acid]
- inhibitory potency after incubation (KACh channel [1]; room temperature or 37°C for 30 min): reduced their inhibitory potency significantly

- K 1/2 (effect on ATP-dependent gating of KACh channel) (KACh channel [1]): No effect
Compound: CCCCCCCCCCCCCCCC(=O)O [Palmitic acid (16:0), Palmitic acid]

- IC50 (KACh channel [1]; [6]): 10.5 ± 2.4 µM
Compound: CCCCCC/C=C\CCCCCCCC(=O)O [Palmitoleic acid [16:1 (n-7)], Palmitoleic acid]

Compound: CCCCCCCCCCCCCC(=O)O[C@@H]1[C@@H](C)[C@@]2(O)[C@@H](C=C(CO)C[C@]3(O)C(=O)C(C)=C[C@@H]23)[C@@H]2C(C)(C)[C@]12OC(C)=O [Phorbol myristate acetate]
- K 1/2 (effect on ATP-dependent gating of KACh channel) (KACh channel [1]): No effect

- K 1/2 (effect on ATP-dependent gating of KACh channel) (KACh channel [1]): No effect
Compound: CCCCC[C@H](O)/C=C/[C@H]1[C@H](O)CC(=O)[C@@H]1CCCCCCC(=O)O [Prostaglandin E1]

- K 1/2 (effect on ATP-dependent gating of KACh channel) (KACh channel [1]): No effect
Compound: NCCCCNCCCN [Spermidine]

- K 1/2 (effect on ATP-dependent gating of KACh channel) (KACh channel [1]): No effect
Compound: NCCCNCCCCNCCCN [Spermine]

- K 1/2 (effect on ATP-dependent gating of KACh channel) (KACh channel [1]): No effect
Compound: CCCCCCCCCCCCC/C=C/[C@@H](O)[C@@H](N)CO [Sphingosine (D-form), Sphingosine]

- K 1/2 (effect on ATP-dependent gating of KACh channel) (KACh channel [1]): No effect
Compound: CCCCCCCCCCCCCCCCCC(=O)O [Stearic acid (18:0), Stearic acid]

Compound: Nc1nc2c(ncn2[C@@H]2O[C@@H]3COP(=O)(O)O[C@H]3[C@H]2O)c(=O)[nH]1 [cGMP]
- effect on KACh channel activity (KACh channel [4]): no significant effect

Compound: O=P(O)(O)O[C@@H]1[C@H](O)[C@H](O)[C@@H](OP(=O)(O)O)[C@H](OP(=O)(O)O)[C@H]1O [inositol trisphosphate]
- effect on KACh channel activity (KACh channel [4]): no significant effect

- IC50 (KACh channel [1]; [7]): 6.2 ± 0.8 µM
Compound: CC/C=C\C/C=C\C/C=C\CCCCCCCC(=O)O [α-linolenic acid [18:3 (n-3)], α-linolenic acid]

- K 1/2 (effect on ATP-dependent gating of KACh channel) (KACh channel [1]): No effect
Compound: Lysophosphatidylethanolamine

Compound: Phosphatidylserine
- K 1/2 (effect on ATP-dependent gating of KACh channel) (KACh channel [1]): No effect

- reversal of inhibition of ATP-dependent gating (KACh channel [1]): almost complete reversal
- reversal of inhibition of ATP-dependent gating (KACh channel [1]; listed as fatty acid-free albumin): completely remove
Compound: albumin: fatty acid–free bovine serum albumin

Compound: phosphatidylcholine
- τo1 (KACh channel [5]): 2.5 ± 0.6 ms

- τo1 (KACh channel [5]): 2.8 ± 0.5 ms
Compound: phosphatidylethanolamine

- open time constant of second open state (KACh channel [5]; 30 μM PIP2 after GTPγS (100 μM) activation): 2.6 ± 0.3 ms and 2.6 ms
- increase in channel activity (KACh channel [5]; 30 μM PIP2 after GTPγS activation): approximately twofold increase
- effect on rundown of KATP channels (KATP channel): prevented rundown
Compound: phosphatidylinositol-4,5-bisphosphate [PIP2]
